The source of these data is ChEMBL document CHEMBL1933048, “Inhibition of the pore-forming protein perforin by a series of aryl-substituted isobenzofuran-1(3H)-ones” (Bioorg Med Chem, 2012).

Activity calls are given as the source filed them. The rule behind the calls is not given here.

What all share (format): cell-based
Data set [1] concerns the target T1, Perforin-1 (Homo sapiens) (UniProt P14222).
T1 sequence (whole entry): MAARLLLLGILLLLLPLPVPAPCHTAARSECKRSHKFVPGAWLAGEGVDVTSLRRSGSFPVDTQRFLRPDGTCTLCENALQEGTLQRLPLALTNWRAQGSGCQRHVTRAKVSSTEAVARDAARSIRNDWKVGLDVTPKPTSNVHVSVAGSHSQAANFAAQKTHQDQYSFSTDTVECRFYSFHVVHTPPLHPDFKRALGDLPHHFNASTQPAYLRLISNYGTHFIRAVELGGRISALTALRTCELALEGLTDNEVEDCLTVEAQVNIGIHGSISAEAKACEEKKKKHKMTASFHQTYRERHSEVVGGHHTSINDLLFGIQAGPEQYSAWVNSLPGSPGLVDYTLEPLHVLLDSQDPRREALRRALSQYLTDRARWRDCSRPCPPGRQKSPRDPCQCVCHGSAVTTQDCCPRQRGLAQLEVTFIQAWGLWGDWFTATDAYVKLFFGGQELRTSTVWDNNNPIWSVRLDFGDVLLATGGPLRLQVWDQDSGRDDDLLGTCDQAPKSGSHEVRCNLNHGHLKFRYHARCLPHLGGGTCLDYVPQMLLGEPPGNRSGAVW
Nature of the data set: Inhibition of perforin released from human KHYG-1 NK cells assessed as inhibition of perforin-mediated lysis of human K562 cells at 20 uM by [51Cr] release assay in absence of serum. The essentials:
(§1)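 KHYG-1 cells (4 × 10⁵/mL, RPMI + 0.1% BSA) received either BSA medium or 10% mouse serum final, then compound at 20 µM for 20 min at rt. K562 cells labelled with 75 µCi ⁵¹Cr (90 min, 37 °C) and washed were added at E:T 2:1 for 4 h at 37 °C. ⁵¹Cr release was gamma-counted. Specific lysis used spontaneous/maximum release, and inhibition was taken vs untreated control. Triplicate wells; ≥3 determinations.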

The target in data set [2] is T1, Perforin-1 (Homo sapiens). Nature of the data set: Inhibition of perforin released from human KHYG-1 NK cells assessed as inhibition of perforin-mediated lysis of human K562 cells at 20 uM by [51Cr] release assay in presence of 10% mouse serum. The essentials: as §1
Data set [3] is described as follows: Cytotoxicity against human KHYG-1 NK cells assessed as cell viability at 20 uM after 18 to 24 hrs by trypan blue assay. The conditions noted are these: read-out: Activity. The essentials:
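KHYG-1 NK cells were suspended at 4 × 10⁵ cells/mL in RPMI + 0.1% BSA and treated with compound at rt for 20 min. Instead of target cells, RPMI + 0.1% BSA was added, followed by 4 h at 37 °C. Cells were washed ×3 and kept in complete medium for 18–24 h at 37 °C. Trypan blue viable/total counts gave % viability vs a DMSO control. Values are the mean of ≥3 determinations.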

The target of data set [4] is Pneumolysin (Streptococcus pneumoniae serotype 4 (strain ATCC BAA-334 / TIGR4)) (UniProt P0C2J9). As to the kind of experiment: Inhibition of Streptococcus pneumoniae pneumolysin-mediated lysis of Jurkat cells assessed as [51Cr] release at 20 uM […] for 30 mins followed by incubation with [51Cr]-labeled Jurkat cells by gamma counting. The essentials:
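Single 20 µM concentration, preincubated 30 min with pneumolysin in place of perforin, with DMSO as negative control. Jurkat cells were labelled 1 h with 100 µCi ⁵¹Cr, washed three times, and resuspended at 1 × 10⁵ cells/mL in RPMI with 0.1% BSA. Labelled cells were then added for 4 h at 37 °C, and supernatant radioactivity was gamma-counted.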

The target of data set [5] is T1, Perforin-1 (Homo sapiens). As to the kind of experiment: Inhibition of recombinant perforin-mediated lysis of Jurkat cells assessed as [51Cr] release at 20 uM preincubated with perforin for 30 mins followed by incubation with [51Cr]-labeled Jurkat cells by gamma counting. The gist of the method:
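Compound at 20 µM was preincubated with recombinant perforin for 30 min, with DMSO as negative control. Jurkat cells were labelled with 100 µCi ⁵¹Cr for 1 h, washed ×3 and used at 1 × 10⁵/mL in RPMI + 0.1% BSA. They were added and incubated for 4 h at 37 °C. Supernatant radioactivity was measured by gamma counting. Triplicate points.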

Chain of Pneumolysin (Streptococcus pneumoniae serotype 4 (strain ATCC BAA-334 / TIGR4)) (P0C2J9 whole entry): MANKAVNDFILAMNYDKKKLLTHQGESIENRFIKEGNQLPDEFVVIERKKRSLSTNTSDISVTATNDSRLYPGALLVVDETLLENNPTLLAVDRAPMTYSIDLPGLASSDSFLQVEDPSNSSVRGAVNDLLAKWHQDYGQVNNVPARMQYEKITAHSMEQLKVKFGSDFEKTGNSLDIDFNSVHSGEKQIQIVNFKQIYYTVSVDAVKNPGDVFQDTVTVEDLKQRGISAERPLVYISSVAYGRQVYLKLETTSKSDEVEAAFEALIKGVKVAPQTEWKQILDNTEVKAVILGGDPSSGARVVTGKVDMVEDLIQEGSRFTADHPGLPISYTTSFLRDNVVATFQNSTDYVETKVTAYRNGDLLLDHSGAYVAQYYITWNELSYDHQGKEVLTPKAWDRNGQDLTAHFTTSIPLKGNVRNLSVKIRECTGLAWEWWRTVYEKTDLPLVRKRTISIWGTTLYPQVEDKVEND

For the compound `O=C1NC(=S)N/C1=C/c1ccc(-c2ccc3c(c2)COC3=O)s1`, the inhibition – broadly, the relative decrease from the control value, in per cent – amounted to 53% in data set [1] and 38.9% in data set [2]. Also, the viability at 20 µM in data set [3] stood at 88%.

On to `O=C1NC(=O)/C(=C\c2ccc(-c3ccc4c(c3)COC4=O)s2)S1`, for which the inhibition stood at 36% in data set [1] and 12% in data set [2]. In addition, in data set [3], the viability at 20 µM came to 19%.

Consider `O=C1NC(=S)N/C1=C/c1ccc2cc(-c3ccc4c(c3)COC4=O)ccc2n1`, for which the inhibition in data set [1] was found to be 60%; in data set [2], 35%. Also, the viability at 20 µM in data set [3] came to 48.5%.

For `O=C1NC(=S)NC(=O)C1=Cc1ccc(-c2ccc3c(c2)COC3=O)s1`, the inhibition came to 91% in data set [1] and 73% in data set [2]. Further, the viability at 20 µM in data set [3] turned out to be 38%.

For `O=C1NC(=O)C(=Cc2ccc(-c3ccc4c(c3)COC4=O)s2)C(=O)N1`, the inhibition in data set [1] turned out to be 52%; in data set [2] it was 10%. In data set [3], the viability at 20 µM was 77.6%.

As to `O=C1NC(=S)N/C1=C/c1cc2ccc(-c3ccc4c(c3)COC4=O)cc2[nH]1`, the inhibition in data set [1] and in data set [2] was 100% in each case. Moreover, the viability at 20 µM in data set [3] was determined as 10%.

With `O=C1NC(=S)N/C1=C/c1cc(-c2ccc3c(c2)COC3=O)cs1`, the inhibition was found to be 49% in data set [1] and 42% in data set [2]. Besides, in data set [3], the viability at 20 µM was determined as 55%.

For `O=C1NC(=S)N/C1=C/c1ccc2ccc(-c3ccc4c(c3)COC4=O)cc2n1`, the inhibition in data set [1] was 52%; in data set [2], 38%. In data set [3], the viability at 20 µM was 59%.

Take `O=C1NC(=S)N/C1=C/c1ccc(-c2ccc3c(c2)COC3=O)cn1`: the inhibition in data set [1] stood at 37%; in data set [2] it was 20%. Further, in data set [3], the viability at 20 µM amounted to 92%.

For the compound `Cc1cc2c(c(=S)[nH]1)C(=O)OC2=Cc1csc2ccccc12`, the inhibition in data set [1] turned out to be 41%; in data set [2], 10.3%. The viability at 20 µM in data set [3] was 77%.

Regarding `O=C1NC(=S)N/C1=C/c1ccc(-c2ccc3c(c2)COC3=O)cc1`, the inhibition in data set [1] stood at 28%; in data set [2], 30%. Moreover, the viability at 20 µM in data set [3] amounted to 59%.

Take `O=C1NC(=S)N/C1=C/c1cc2cc(-c3ccc4c(c3)COC4=O)ccc2[nH]1`: the results for the inhibition in data set [1] and in data set [2] were 91% and 83%, respectively. In addition, the viability at 20 µM in data set [3] was 23.2%.

On to `O=C1NC(=S)N/C1=C/c1cc(-c2ccc3c(c2)COC3=O)ns1`, for which the inhibition in data set [1] stood at 45%; in data set [2] it was 26%. In addition, in data set [3], the viability at 20 µM is 57%.

Regarding `O=C1NC(=S)N/C1=C/c1cc(-c2ccc3c(c2)COC3=O)no1`, the inhibition in data set [1] worked out at 41%; in data set [2] it was 23%. Further, in data set [3], the viability at 20 µM came out at 63%.

Turning to `O=C1NC(=S)N/C1=C/c1ccc(-c2ccc3c(c2)COC3=O)o1`, the inhibition worked out at 74% in data set [1] and 23% in data set [2]. For the same compound, the viability at 20 µM in data set [3] came out at 66%. Moreover, the inhibition result in data set [4] was “inactive”. In addition, in data set [5], the inhibition result is “Active”.

Consider `O=C1NC(=S)N/C1=C/c1cc2cc(-c3ccc4c(c3)COC4=O)ccc2o1`, for which the inhibition worked out at 61% in data set [1] and 35% in data set [2]. Besides, the viability at 20 µM in data set [3] came out at 29.9%.

With `O=C1NC(=S)N/C1=C/c1cc2cc(-c3ccc4c(c3)COC4=O)ccc2s1`, the inhibition in data set [1] was found to be 51%; in data set [2] it was 17%. Also, the viability at 20 µM in data set [3] is 27%.

`O=C1NC(=S)N/C1=C/c1cnc(-c2ccc3c(c2)COC3=O)s1`: the values for the inhibition in data set [1] and in data set [2] were 45% and 27%, respectively. Also, the viability at 20 µM in data set [3] turned out to be 68%.

In the case of `O=C1NC(=S)N/C1=C/c1cc2ccc(-c3ccc4c(c3)COC4=O)cc2s1`, the inhibition in data set [1] was determined as 46%; in data set [2] it was 25%. Also, the viability at 20 µM in data set [3] was 19.7%.

As to `O=C1NC(=S)N/C1=C/c1csc(-c2ccc3c(c2)COC3=O)n1`, the values for the inhibition in data set [1] and in data set [2] were 11% and 2%, respectively. Also, in data set [3], the viability at 20 µM was 25%.

For the compound `O=C1NC(=O)/C(=C\c2ccc(-c3ccc4c(c3)COC4=O)s2)N1`, the inhibition in data set [1] worked out at 54%; in data set [2] it was 64%. Also, the viability at 20 µM in data set [3] was determined as 91.5%.

`O=C1NC(=S)N/C1=C/c1nc(-c2ccc3c(c2)COC3=O)cs1`: the inhibition in data set [1] stood at 30%; in data set [2] it was 13%. In data set [3], the viability at 20 µM was 91%.
